Assay results taken from ChEMBL document CHEMBL1135676, “Comparative molecular field analysis of substrates for an aryl sulfotransferase based on catalytic mechanism and protein homology modeling” (J Med Chem, 2002).

These molecules were tested against Sulfotransferase 1A1 (Rattus norvegicus, UniProt P17988) (assay: Ratio of kcat/Km determined for catalytic efficiency in sulfonation against AST IV).
Sequence of Sulfotransferase 1A1 (P17988 whole entry): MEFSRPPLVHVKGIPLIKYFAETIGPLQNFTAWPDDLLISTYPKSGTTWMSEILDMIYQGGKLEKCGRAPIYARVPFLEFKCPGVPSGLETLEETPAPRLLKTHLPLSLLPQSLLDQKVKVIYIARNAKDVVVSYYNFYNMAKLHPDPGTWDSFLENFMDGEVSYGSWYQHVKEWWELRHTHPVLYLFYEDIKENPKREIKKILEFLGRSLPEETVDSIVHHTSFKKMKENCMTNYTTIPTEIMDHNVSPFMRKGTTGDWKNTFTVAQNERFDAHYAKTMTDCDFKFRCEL
Procedure, shortened: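 Recombinant rat hepatic AST IV, expressed in E. coli and purified. Each reaction held 1.0 μg enzyme, 0.2 mM PAPS, 8.3 mM 2-mercaptoethanol, varying substrate and 0.25 M potassium phosphate at pH 7.0. Mixtures were preincubated 2 min at 37 °C, started with enzyme, run 10 min at 37 °C and stopped with methanol. Substrate-dependent PAP formation was read by HPLC and corrected with substrate-free controls. kcat is in min⁻¹ and apparent Km in M.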
Work on CCc1ccc(O)cc1 yielded a Ratio of 1390.
With OCc1cccc2ccccc12 the Ratio was 29.4.
CCCCC[C@H](O)c1ccccc1 showed a Ratio of 10.2.
Molecule CCCCCCCc1ccc(O)cc1 has a Ratio of 73.4.
For Oc1ccc(C23C[C@H]4C[C@@H](C2)C[C@@H](C3)C4)cc1, the Ratio was 1600.
CN(O)c1ccccc1 showed a Ratio of 24.2.
In the case of OCc1ccc2ccccc2c1, the Ratio is reported as 101.
With ONc1ccc(Cl)cc1 the Ratio was 45.6.
In the case of CCCCCCCc1ccc(CO)cc1, the Ratio is reported as 11.
CCCCCCc1ccc(CO)cc1 showed a Ratio of 109.
O=[N+]([O-])c1ccc(O)c(Cl)c1 was tested, and the Ratio was 190.
For CCCC[C@H](O)c1ccccc1, the Ratio was 103.
C[C@@H](O)c1ccccc1 was tested, and the Ratio was 0.4.
CCCCc1ccc(O)cc1 was tested, and the Ratio was 2230.
CCCCCc1ccc(O)cc1 showed a Ratio of 784.
In the case of O=C(CBr)Nc1ccc(O)cc1, the Ratio is reported as 146.
Work on CCN(O)c1ccccc1 yielded a Ratio of 14.2.
CCCCCC[C@H](O)c1ccccc1 was tested, and the Ratio was 8.8.
CCCc1ccc(CO)cc1 gave a Ratio of 151.
With CCCCCc1ccc(CO)cc1 the Ratio was 185.
For CCCCc1ccc(CO)cc1, the Ratio was 147.
With CN[C@H](C)[C@H](O)c1ccccc1 the Ratio was 0.1.
Molecule ONc1ccccc1 has a Ratio of 6.3.
Work on CC[C@H](O)c1ccccc1 yielded a Ratio of 1.4.
For C[C@H](O)c1ccccc1, the Ratio was 4.6.
For CCCc1ccc(O)cc1, the Ratio was 2410.
Molecule CN[C@@H](C)C(O)c1ccccc1 (stereo partly drawn) has a Ratio of 0.1.
With CC(C)[C@H](O)c1ccccc1 the Ratio was 0.2.
OC1CCCc2ccccc21 (stereo not drawn) gave a Ratio of 32.4.
CCCN(O)c1ccccc1 showed a Ratio of 20.8.
CCC[C@H](O)c1ccccc1 was tested, and the Ratio was 0.8.
Work on OCc1ccoc1 yielded a Ratio of 0.4.
With Oc1ccc(-c2ccccc2)cc1 the Ratio was 79.1.
Cc1ccc(CO)cc1 was tested, and the Ratio was 28.7.
For CCCCCCCCCc1ccc(O)cc1 [4-NONYLPHENOL], the Ratio was 28.3.
CC(=O)Nc1ccc(O)cc1 [ACETAMINOPHEN] gave a Ratio of 66.7.
OCc1ccccc1 [BENZYL ALCOHOL] was tested, and the Ratio was 20.7.
With Oc1ccc2ccccc2c1 [BETANAPHTHOL] the Ratio was 4790.
Molecule OCc1c[nH]c2ccccc12 [INDOLE-3-CARBINOL] has a Ratio of 38.9.
O=[N+]([O-])c1ccc(CO)cc1 [PARANITROBENZYL ALCOHOL] gave a Ratio of 3.5.
Oc1ccccc1 [PHENOL] gave a Ratio of 625.
Work on COC(=O)[C@@H](N)Cc1ccc(O)cc1 [TYROSINE METHYL ESTER] yielded a Ratio of 3.
Work on Cc1ccc(O)cc1 [p-CRESOL] yielded a Ratio of 1080.
